pEC50, pIC50: −log10 of the molar value. Active and inactive are the calls of the source. The calls are words filed in the database; no cut-off is given here.
Legend:
[1] = tested on: Trypanosoma brucei; test: Antitrypanosomal activity against bloodstream Trypanosoma brucei assessed as increase in 1K2N cells after 7 hrs by DAPI staining-based fluorescence microscopy; format: functional, organism-based
In short: (§1)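 After 7 h with or without drug, trypanosomes were stained with DAPI and imaged by single-cell fluorescence microscopy with DIC. Nuclei (N) and kinetoplasts (K) were counted per cell to give the distribution of organelle configurations.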

[2] = tested on: Trypanosoma brucei; test: Antitrypanosomal activity against bloodstream Trypanosoma brucei assessed as reduction in 1K1N cells after 7 hrs by DAPI staining-based fluorescence microscopy; format: functional, organism-based; in short: as §1
[3] = tested on: Trypanosoma brucei; test: Reduction of 2C to 4C equivalents of DNA in bloodstream Trypanosoma brucei after 7 hrs by DAPI staining-based fluorescence microscopy (reference value: 40 %); format: functional; set-up: scale not given: the % may be the effect or the level left
[4] = tested on: Trypanosoma brucei; test: Antitrypanosomal activity against bloodstream Trypanosoma brucei assessed as increase in 4C equivalents of DNA after 7 hrs by DAPI staining-based fluorescence microscopy (reference value: 25 %); format: functional
[5] = tested on: Trypanosoma brucei; test: Antitrypanosomal activity against bloodstream Trypanosoma brucei assessed as DNA profile alteration after 7 hrs by propidium iodide staining-based flow cytometry; format: functional, organism-based
In short: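 Trypanosomes were incubated 7 h with drug or without (control), then stained with propidium iodide. Flow cytometry analysed 10,000 events, and DNA content per cell (2C, 2C-4C, 4C populations) was quantified.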

[6] = tested on: Trypanosoma brucei; test: Inhibition of transferrin receptor-mediated endocytosis in bloodstream Trypanosoma brucei at 8 uM after 7 hrs by flow cytometry
[7] = tested on: Trypanosoma brucei brucei; test: Antitrypanosomal activity against Trypanosoma brucei brucei CA427 infected in Swiss Webster mouse assessed as mouse mortality at 10 mg/kg, po bid by hemocytometer; format: functional, organism-based; set-up: dose 10 mg/kg
In short: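 Mice were infected with 10^4 T. brucei brucei CA427 cells. From 24 h post-infection, they were dosed orally at 10 mg/kg twice per day (20 mg/kg/day). Daily parasitemia and survival were followed against untreated control mice.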

[8] = tested on: Trypanosoma brucei brucei; test: Antitrypanosomal activity against Trypanosoma brucei brucei CA427 infected in Swiss Webster mouse assessed as mouse survival at 10 mg/kg, ip bid by hemocytometer (reference value: 5 days); format: functional; conditions: route intraperitoneal
[9] = tested on: Trypanosoma brucei brucei; test: Antitrypanosomal activity against Trypanosoma brucei brucei CA427 infected in Swiss Webster mouse assessed as reduction in replication rate at 10 mg/kg, ip bid measured on day 3 by hemocytometer; format: functional, organism-based; set-up: dose 10 mg/kg
In short: (§2)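 Mice were infected with 10^4 T. brucei brucei CA427 cells. From 24 h post-infection, they were dosed i.p. at 10 mg/kg twice per day (20 mg/kg/day). Blood parasitemia was measured each day against untreated control mice.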

[10] = tested on: Trypanosoma brucei brucei; test: Antitrypanosomal activity against Trypanosoma brucei brucei CA427 infected in Swiss Webster mouse assessed as delayed detection of trypanosomes in blood at 10 mg/kg, ip bid after 24 hrs by hemocytometer; format: functional, organism-based; set-up: dose 10 mg/kg; in short: as §2
[11] = tested on: Mus musculus; test: Toxicity in Swiss Webster mouse infected with Trypanosoma brucei brucei CA427at 40 mg/kg, po; format: organism-based; set-up: dose 40 mg/kg, route oral; conditions: in vivo
In short: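 Infection used 10^4 T. brucei brucei CA427 cells per mouse. Beginning 24 h later, mice received 40 mg/kg once per day in a multi-day regimen. Blood was checked for parasites over 3 days against untreated infected controls, and drug-related toxicity was noted.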

[12] = tested on: Brain; test: Drug uptake in BALB/c mouse brain at 40 mg/kg, po after 24 hrs; format: ADME, organism-based; set-up: dose 40 mg/kg, route oral; conditions: in vivo
In short: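 Mice received a single oral dose of 40 mg/kg. Drug levels in plasma and brain tissue were measured over 24 hours.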

[13] = tested on: Trypanosoma brucei brucei; test: Antitrypanosomal activity against bloodstream form Trypanosoma brucei brucei Lister 427 after 48 hrs by hemocytometer; format: functional, organism-based; conditions: Lister 427, 48 h
In short: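 Bloodstream Lister 427 cells were seeded at 2 × 10^3 cells/ml in HMI-9 medium and given drug from 200X DMSO stocks, with DMSO as control. Three independent experiments, each dose in duplicate (n = 6).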

[14] = tested on: HepG2; test: Cytotoxicity against human HepG2 cells after 48 hrs by MTT assay; format: cell-based; conditions: HepG2, 48 h
In short: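 HepG2 cytotoxicity was read by an MTT assay adapted to 384-well format. IC50 was fitted by nonlinear regression (sigmoidal dose-response, variable slope).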

Compound	pEC50 [13]	pIC50 [14]	other results
Fc1cccc(COc2ccc(Nc3ncnc4ccc(-c5cccc(N6CCOCC6)c5)cc34)cc2Cl)c1	7.38	–	Activity [1]: Active; Activity [2]: Active; Activity [3]: 25%; Activity [4]: 40%; Activity [5]: Active; inhibition [6]: inactive; Activity [7]: inactive; Survival [8]: 9 days; Activity [9]: Active; Activity [10]: Active; Activity [11]: Toxic; Drug uptake [12]: 5%
O=C(c1cccc(-c2ccc3ncnc(Nc4ccc(OCc5cccc(F)c5)c(Cl)c4)c3c2)c1)N1CCCCC1	6.85	< 5.22	–
O=S(=O)(c1ccc(-c2ccc3ncnc(Nc4ccc(OCc5ccccc5)c(Cl)c4)c3c2)cc1)N1CCOCC1	5.87	< 4.82	–
O=S(=O)(c1ccc(-c2ccc3ncnc(Nc4ccc(OCc5cccc(F)c5)c(Cl)c4)c3c2)cc1)N1CCNCC1	6.55	5.48	–
O=S(=O)(c1cccc(-c2ccc3ncnc(Nc4ccc(OCc5cccc(F)c5)c(Cl)c4)c3c2)c1)N1CCCCC1	6.34	< 4.82	–
Cc1ccc(Nc2ncnc3ccc(-c4ccc(S(=O)(=O)N5CCOCC5)cc4)cc23)cc1	5.94	< 4.82	–
O=S(=O)(c1ccc(-c2ccc3ncnc(Nc4ccc(OCc5cccc(F)c5)c(Cl)c4)c3c2)cc1)N1CCCC1	6.46	< 4.82	–
O=S(=O)(c1ccc(-c2ccc3ncnc(Nc4ccc(OCc5cc(F)cc(F)c5F)c(Cl)c4)c3c2)cc1)N1CCOCC1	5.95	< 5.52	–
CS(=O)(=O)c1cccc(-c2ccc3ncnc(Nc4ccc(OCc5cccc(F)c5)c(Cl)c4)c3c2)c1	5.49	< 4.82	–

Source: ChEMBL document CHEMBL2346527, “Kinase scaffold repurposing for neglected disease drug discovery: discovery of an efficacious, lapatinib-derived lead compound for trypanosomiasis” (J Med Chem, 2013)
